# Screening results (PubChem BioAssay)
# Wee1 stabilizer: Wee1 degradation inhibitors, primary screen, cell-based, HeLa, Wee1K328M-luciferase, luminescence. HeLa Luc-Wee1K328M stability; 100% = proteasome inhibitor MG132 effect. reporter increase, % at 5 µM. actives 1.2% (n = 220,000). AID 1321, 2008;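 active = activation above the mean of all tested compounds plus 3 SD, set per screening run, cut at about 8.8% in these data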;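 note: cells exposed to compound for 20 h before luminescence read; 0% = DMSO alone and 100% = MG132 at 30 µM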
# Hsp70 activator: Hsp70 transcriptional activators, primary screen, cell-based, HeLa, Hsp70 promoter luciferase, luminescence, 10 µM; HeLa Hsp70 promoter luciferase reporter; scaled: vehicle 0, proteasome-inhibitor control 100%; activation, % at 10 µM; actives 0.04% (n = 200,000);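 active = activation above the mean across all tested compounds plus 3 SD, cutoff set per campaign, cut at about 5.5% in these data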;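 note: 100% = MG132 at 30 µM as the positive control and 0% = DMSO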
# Mdm2 ligase inh: MDM2-luciferase reporter signal enhancers, primary screen, MDM2 E3 ligase inhibitor project, cell-based, luminescence, 1536-well. cell-based MDM2 ubiquitination luciferase reporter, 2 h; 0 = plate control, 100 = twice control, blank-subtracted. signal enhancement, % at 5 µM. E3 ubiquitin-protein ligase Mdm2 (Homo sapiens), Q00987. actives 0.11% (n = 210,000);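 active = signal enhancement of 30% or more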;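 note: luminescence tracks abundance of the self-degrading MDM2-luciferase fusion protein; higher signal means inhibition of MDM2 E3 ligase activity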
# Target sequence (Q00987 whole entry, looked up, the tested form may be a part): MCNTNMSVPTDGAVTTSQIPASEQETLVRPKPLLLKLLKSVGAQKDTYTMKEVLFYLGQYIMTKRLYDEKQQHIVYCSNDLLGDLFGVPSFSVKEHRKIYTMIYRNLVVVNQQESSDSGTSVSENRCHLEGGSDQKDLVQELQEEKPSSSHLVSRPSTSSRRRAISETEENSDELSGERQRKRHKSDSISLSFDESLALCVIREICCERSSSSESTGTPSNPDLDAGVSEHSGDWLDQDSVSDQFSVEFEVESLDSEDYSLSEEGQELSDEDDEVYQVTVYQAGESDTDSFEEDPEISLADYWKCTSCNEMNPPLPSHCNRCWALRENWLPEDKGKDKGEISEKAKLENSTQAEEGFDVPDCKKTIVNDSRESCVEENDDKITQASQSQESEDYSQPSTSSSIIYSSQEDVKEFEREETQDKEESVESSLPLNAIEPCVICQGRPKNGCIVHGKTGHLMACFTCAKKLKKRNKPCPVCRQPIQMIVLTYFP
#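 system = mammalian cells stably expressing self-ubiquitinating, self-degrading MDM2 E3–luciferase fusion | quantity = 2000 cells per well seeded | incubation = 4 h cell settling then 2 h compound exposure, 37 °C | signal = SteadyLite luminescence, 15 min reagent step | benchmarks = plate control and blank wells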
# RBBP9 inhibitor: human RBBP9 inhibitors, primary screen, biochemical, fluorescence polarization, FP-Rh probe, HTS. inhibition, % at 7.94 µM. recombinant RBBP9. actives 0.2% (n = 220,000). Serine hydrolase RBBP9 (Homo sapiens), O75884;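 active = inhibition above the campaign mean of all tested compounds plus 3 SD, cut at about 14% in these data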;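 note: plate controls were DMSO wells with RBBP9 for no effect and wells lacking RBBP9 protein for full effect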
#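 Test system – recombinant human RBBP9 · Input – RBBP9 2.5 µM in dispensing solution, pre-mixing · Medium – Tris buffer pH 8.0, NaCl, Pluronic · Schedule – preincubation 30 min plus labeling 45 min at 25 °C · Measured by – fluorescence polarization · Measure – % inhibition · Controls – DMSO and no-protein wells · Replicates – one well per compound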
# Insulin prom inh: inhibitors of insulin promoter-driven GFP, primary screen, imaging, TRM-6 cells, eGFP reporter, cell count; reporter expression induced with tamoxifen; inhibition, % at 2 µM; actives 0.9% (n = 130,000); AID 1273, 2008;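 active = inhibition above the mean plus 3 SD, with well images judged a real hit on visual review, cut at about 60% in these data, passing the limit was not always enough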
# Insulin prom up: insulin promoter activators in MIN6 cells, imaging, high-content screening, mouse beta cells; MIN6 insulin promoter-GFP reporter; active compounds read high; z-score at 5 µM; actives 0.3% (n = 190,000); AID 1625, 2009;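 active = z-score above 3 at 5 µM with at least 500 cells counted in the well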
# Wee1 degr conf: Wee1 degradation inhibitors, confirmation, cell-based, HeLa, Wee1K328M-luciferase, luminescence, triplicate; AID 1410, 2008; activation, % at 5 µM; HeLa Luc-Wee1K328M degradation; vehicle 0%, proteasome-blocked wells 100%; shares compounds with Wee1 stabilizer; actives 4% (n = 1,100); in the data active = activation above about 8.9%
# Starred values were filed as active, the others as inactive; / = not tested or not shown. Shown are actives, neighbours in structure and some others; about 2.2% of the full set was active somewhere.
SMILES,Wee1 stabilizer,Hsp70 activator,Mdm2 ligase inh,RBBP9 inhibitor,Insulin prom inh,Insulin prom up,Wee1 degr conf
COc1ccc(CC(=O)Nc2cccc(C(=O)Nc3cccc(C)c3)c2)cc1,3.5,-0.2,-3.5,-6.7,/,-0.21,/
Cc1nc2c(C)cccn2c1/C(O)=C1\C(=O)C(=O)N(CCN(C)C)C1c1ccco1 (stereo not given),0.4,/,-3.0,-2.9,/,-0.68,/
Cc1ccc(S(=O)(=O)N2c3ccccc3OCC2C(C)(C)C)cc1 (stereo not given),21.1*,-0.6,-12.3,-12.8,8.3,-1.28,1.9
Cc1nnc(SCC(=O)Nc2nsc(-c3ccc(C(C)(C)C)cc3)n2)s1,18.2*,0.0,-24.6,-7.6,/,-0.42,1.5
Cc1cc(NC(=O)c2ccc(Cl)cc2)c(C)cc1O,0.7,0.7,-6.4,0.2,-47.1,-0.92,/
CC(=O)OCC(=O)c1ccc2ccn(C(C)=O)c2c1,14.3*,-0.3,-12.6,0.6,28.9,0.21,-0.2
CC(=O)Oc1cc2cccc(OC(C)=O)c(=O)c2c(OC(C)=O)c1OC(C)=O,0.9,-0.1,-7.5,2.7,/,-0.31,/
Cc1cc(F)ccc1NCc1cccnc1,5.9,-0.1,-18.3,-5.2,-22.2,-0.24,/
CN(C)CCCNc1oc(-c2ccccc2)nc1C#N,14.0*,0.0,-6.9,-9.0,-15.6,0.51,-1.0
COC(=O)c1ccc(NC(=O)Nc2ccc(F)cc2)cc1,-0.6,-0.3,-15.5,-5.7,/,-3.46,/
O=C(Nc1ccc(Cl)cn1)C1COc2ccccc2O1 (stereo not given),19.4*,0.1,-21.5,-6.3,7.1,/,1.3
COc1ccccc1/C(C)=N/NC(=S)NCc1ccccc1,-0.1,-0.2,-0.3,-5.4,8.1,-0.59,/
CC(C)OC(=O)n1c(=S)oc2ccccc21,6.9,-0.1,-0.6,7.3,41.7,2.17,/
CC1(C)CC2CC(C)(CN2C(=O)COC(=O)c2cc(Cl)cc(Cl)c2N)C1 (stereo not given),-0.4,0.3,-5.4,-4.5,-15.6,-0.96,/
COc1cccc(N2C(=O)[C@H]3C(C(=O)c4cnccn4)=NN[C@H]3C2=O)c1,21.2*,/,/,-0.3,/,0.24,-1.0
O=C(C[n+]1ccc(C(=O)N/N=C/c2ccc(Cl)cc2Cl)cc1)c1ccccc1,12.8*,-0.6,-10.3,-2.4,-6.8,0.22,-5.8
Cn1c(Cn2nnc(-c3ccccc3)n2)nnc1SCc1ccccc1Cl,-1.9,0.0,0.0,-7.0,15.6,1.23,/
O=C(Nc1ccc2sccc2c1)c1cccc(N2C(=O)CCC2=O)c1,14.6*,0.1,-5.0,-1.9,/,0.41,4.5
Nc1nnc(-c2cccc([N+](=O)[O-])c2)o1,11.4*,/,-13.0,-10.3,/,/,2.0
O=C(Nc1ccc(F)cc1)C(Cc1ccccc1)n1cccc1 (stereo not given),12.3*,/,-14.8,-5.7,/,-0.51,-0.3
CC(C)OCCCNC(=O)Nc1cccc2ccccc12,13.1*,-0.1,2.4,-14.3,/,0.07,0.2
O=C(N=Nc1c(O)[nH]c2ccc(Br)cc12)c1ccccc1-n1cccc1,11.8*,0.0,-11.0,-2.9,-117.2,-1.35,21.1*
Cc1nnc(SCC(=O)Nc2ccc(-c3nc4ccccc4s3)cc2)s1,1.9,-0.3,-55.5,-5.0,40.7,0.15,/
COc1cccc(C2=CC(c3cccc(OC)c3OC)n3nnnc3N2)c1 (stereo not given),11.4*,0.0,6.8,-7.7,/,0.39,11.8*
Cc1nc(NC(=O)c2ccc3c(c2)OCO3)ccc1Br,18.7*,0.7,-16.6,-9.4,42.1,0.37,1.0
Cc1ccc(C)c(S(=O)(=O)Nc2ccc(O)cc2)c1,-1.2,-0.2,-11.6,4.6,-50.0,-1.63,/
